Values after ≈ are worked out from the molar mass of the structure shown. Active and inactive are the calls of the source. No cut-off for these calls is given here.
What was measured:
[1] = tested on: Mycobacterium tuberculosis; assay: Antimycobacterial activity against rifampin, ethambutol resistant Mycobacterium tuberculosis isolate A2558 at 37 degC after 3 to 4 weeks by radiometric Bactec 460TB method; assay type: functional
[2] = tested on: Mycobacterium tuberculosis; assay: Antimycobacterial activity against ethambutol resistant Mycobacterium tuberculosis isolate NJT210EMB-R-C1 assessed as bacterial colony formation at 37 degC after 10 to 11 days by radiometric Bactec 460TB method; assay type: functional
[3] = tested on: Mycobacterium tuberculosis; assay: Antimycobacterial activity against isoniazid, rifampin, ethambutol resistant Mycobacterium tuberculosis isolate NJT5310 expressing embB codon 306 ATG mutant at 37 degC after 3 to 4 weeks by radiometric Bactec 460TB method; assay type: functional
[4] = tested on: Mycobacterium tuberculosis; assay: Antimycobacterial activity against Mycobacterium tuberculosis isolate NJT210 expressing embB codon 306 GTG mutant at 37 degC after 10 to 11 days by radiometric Bactec 460TB method; assay type: functional
[5] = tested on: Mycobacterium tuberculosis; assay: Antimycobacterial activity against rifampin, ethambutol resistant Mycobacterium tuberculosis isolate 30167 at 37 degC after 3 to 4 weeks by radiometric Bactec 460TB method; assay type: functional
[6] = tested on: Mycobacterium tuberculosis; assay: Antimycobacterial activity against isoniazid, rifampin, ethambutol resistant Mycobacterium tuberculosis isolate NJT5310 expressing embB codon 306 ATG-ATA mutant at 37 degC after 3 to 4 weeks by radiometric Bactec 460TB method; assay type: functional
[7] = tested on: Mycobacterium tuberculosis; assay: Antimycobacterial activity against isoniazid, rifampin, ethambutol resistant Mycobacterium tuberculosis isolate NJT5310 expressing embB codon 306 ATG-GTG mutant at 37 degC after 3 to 4 weeks by radiometric Bactec 460TB method; assay type: functional
[8] = tested on: Mycobacterium tuberculosis; assay: Antimycobacterial activity against Mycobacterium tuberculosis isolate NJT210 expressing embB codon 306 CTG mutant at 37 degC after 10 to 11 days by radiometric Bactec 460TB method; assay type: functional
[9] = tested on: Mycobacterium tuberculosis; assay: Antimycobacterial activity against Mycobacterium tuberculosis isolate NJT210 expressing embB codon 306 ATC-ATG mutant at 37 degC after 10 to 11 days by radiometric Bactec 460TB method; assay type: functional
[10] = tested on: Mycobacterium tuberculosis; assay: Antimycobacterial activity against Mycobacterium tuberculosis isolate NJT210 expressing embB codon 306 ATC mutant at 37 degC after 10 to 11 days by radiometric Bactec 460TB method; assay type: functional
[11] = tested on: Mycobacterium tuberculosis; assay: Antimycobacterial activity against rifampin, ethambutol resistant Mycobacterium tuberculosis isolate 5041 at 37 degC after 3 to 4 weeks by radiometric Bactec 460TB method; assay type: functional
[12] = tested on: Mycobacterium tuberculosis; assay: Antimycobacterial activity against rifampin, ethambutol resistant Mycobacterium tuberculosis isolate NJT30167 expressing embB codon 306 ATG mutant at 37 degC after 3 to 4 weeks by radiometric Bactec 460TB method; assay type: functional
[13] = tested on: Mycobacterium tuberculosis; assay: Antimycobacterial activity against Mycobacterium tuberculosis isolate NJT210 expressing embB codon 306 ATA mutant at 37 degC after 10 to 11 days by radiometric Bactec 460TB method; assay type: functional
[14] = tested on: Mycobacterium tuberculosis; assay: Antimycobacterial activity against Mycobacterium tuberculosis isolate NJT210 expressing embB codon 306 CTG-ATG mutant at 37 degC after 10 to 11 days by radiometric Bactec 460TB method; assay type: functional
[15] = tested on: Mycobacterium tuberculosis; assay: Antimycobacterial activity against isoniazid, rifampin, ethambutol resistant Mycobacterium tuberculosis isolate 5310 at 37 degC after 3 to 4 weeks by radiometric Bactec 460TB method; assay type: functional
[16] = tested on: Mycobacterium tuberculosis; assay: Antimycobacterial activity against isoniazid, rifampin, ethambutol resistant Mycobacterium tuberculosis isolate NJT5310 expressing embB codon 306 ATG-CTG mutant at 37 degC after 3 to 4 weeks by radiometric Bactec 460TB method; assay type: functional
[17] = tested on: Mycobacterium tuberculosis; assay: Antimycobacterial activity against ethambutol resistant Mycobacterium tuberculosis isolate NJT210EMB-R-C3 assessed as bacterial colony formation at 37 degC after 10 to 11 days by radiometric Bactec 460TB method; assay type: functional
[18] = tested on: Mycobacterium tuberculosis; assay: Antimycobacterial activity against ethambutol resistant Mycobacterium tuberculosis isolate NJT210EMB-R-C2 assessed as bacterial colony formation at 37 degC after 10 to 11 days by radiometric Bactec 460TB method; assay type: functional
[19] = tested on: Mycobacterium tuberculosis; assay: Antimycobacterial activity against isoniazid, rifampin, ethambutol resistant Mycobacterium tuberculosis isolate NJT5310 expressing embB codon 306 ATG-ATC mutant at 37 degC after 3 to 4 weeks by radiometric Bactec 460TB method; assay type: functional
[20] = tested on: Mycobacterium tuberculosis; assay: Antimycobacterial activity against Mycobacterium tuberculosis isolate NJT210 expressing embB codon 306 CTG mutant assessed as bacterial growth rate at 0.03 ug/ml by radiometric Bactec 460TB method; assay type: functional, organism-based
Outline: (§1)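 Sub-MIC growth curves in Bactec 12B vials with isoniazid (strain 210 vs NJT210CTG also rifampin) at several sub-MIC levels. The daily growth index was followed. No-drug controls were inoculated at 1:100 dilution. Values are means and standard deviations of three independent experiments.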

[21] = tested on: Mycobacterium tuberculosis; assay: Antimycobacterial activity against ethambutol-susceptible and rifampin-resistant Mycobacterium tuberculosis isolate NJT30167 expressing embB codon 306 ATG assessed as bacterial growth rate at sub MIC compound concentration by radiometric Bactec 460TB method; assay type: functional, organism-based; outline: as §1
[22] = tested on: Mycobacterium tuberculosis; assay: Antimycobacterial activity against Mycobacterium tuberculosis isolate NJT210 expressing embB codon 306 CTG mutant assessed as bacterial growth rate at 0.04 ug/ml by radiometric Bactec 460TB method; assay type: functional, organism-based; outline: as §1

SMILES: CC[C@@H](CO)NCCN[C@@H](CC)CO [ETHAMBUTOL]
- MIC [1]: 5 µg/mL (≈ 24.5 µM)
- MIC [2]: 14 µg/mL (≈ 68.5 µM)
- MIC [3]: 3 µg/mL (≈ 14.7 µM)
- MIC [4]: 14 µg/mL (≈ 68.5 µM)
- MIC [5]: 20 µg/mL (≈ 97.9 µM)
- MIC [6]: 16 µg/mL (≈ 78.3 µM)
- MIC [7]: 28 µg/mL (≈ 137 µM)
- MIC [8]: 8.5 µg/mL (≈ 41.6 µM)
- MIC [9]: 2 µg/mL (≈ 9.79 µM)
- MIC [10]: 7 µg/mL (≈ 34.3 µM)
- MIC [11]: 8 µg/mL (≈ 39.2 µM)
- MIC [12]: 3 µg/mL (≈ 14.7 µM)
- MIC [13]: 7 µg/mL (≈ 34.3 µM)
- MIC [14]: 2 µg/mL (≈ 9.79 µM)
- MIC [15]: 28 µg/mL (≈ 137 µM)
- MIC [16]: 20 µg/mL (≈ 97.9 µM)
- MIC [17]: 8 µg/mL (≈ 39.2 µM)
- MIC [18]: 14 µg/mL (≈ 68.5 µM)
- MIC [19]: 16 µg/mL (≈ 78.3 µM)

SMILES: NNC(=O)c1ccncc1 [ISONIAZID]
- MIC [2]: 0.05 µg/mL (≈ 0.365 µM)
- MIC [3]: 2.5 µg/mL (≈ 18.2 µM)
- MIC [4]: 0.05 µg/mL (≈ 0.365 µM)
- MIC [5]: 0.07 µg/mL (≈ 0.51 µM)
- MIC [6]: 2.5 µg/mL (≈ 18.2 µM)
- MIC [7]: 2.5 µg/mL (≈ 18.2 µM)
- MIC [8]: 0.05 µg/mL (≈ 0.365 µM)
- MIC [9]: 0.05 µg/mL (≈ 0.365 µM)
- MIC [10]: 0.05 µg/mL (≈ 0.365 µM)
- MIC [12]: 0.07 µg/mL (≈ 0.51 µM)
- MIC [13]: 0.05 µg/mL (≈ 0.365 µM)
- Activity [20]: inactive
- MIC [14]: 0.05 µg/mL (≈ 0.365 µM)
- MIC [15]: 2.5 µg/mL (≈ 18.2 µM)
- MIC [16]: 2.5 µg/mL (≈ 18.2 µM)
- Activity [21]: Active
- Activity [22]: inactive
- MIC [17]: 0.05 µg/mL (≈ 0.365 µM)
- MIC [18]: 0.05 µg/mL (≈ 0.365 µM)
- MIC [19]: 2.5 µg/mL (≈ 18.2 µM)

SMILES: CO[C@H]1/C=C/O[C@@]2(C)Oc3c(C)c(O)c4c(O)c(c(/C=N/N5CCN(C)CC5)c(O)c4c3C2=O)NC(=O)/C(C)=C\C=C\[C@H](C)[C@H](O)[C@@H](C)[C@@H](O)[C@@H](C)[C@H](OC(C)=O)[C@@H]1C [RIFAMPIN]
- MIC [2]: 0.05 µg/mL (≈ 0.0608 µM)
- MIC [3]: >240 µg/mL
- MIC [4]: 0.05 µg/mL (≈ 0.0608 µM)
- MIC [5]: > 240 µg/mL
- MIC [6]: >240 µg/mL
- MIC [7]: >240 µg/mL
- MIC [8]: 0.05 µg/mL (≈ 0.0608 µM)
- MIC [9]: 0.05 µg/mL (≈ 0.0608 µM)
- MIC [10]: 0.05 µg/mL (≈ 0.0608 µM)
- MIC [12]: >240 µg/mL
- MIC [13]: 0.05 µg/mL (≈ 0.0608 µM)
- MIC [14]: 0.05 µg/mL (≈ 0.0608 µM)
- MIC [15]: > 240 µg/mL
- MIC [16]: >240 µg/mL
- Activity [22]: inactive
- MIC [17]: 0.05 µg/mL (≈ 0.0608 µM)
- MIC [18]: 0.05 µg/mL (≈ 0.0608 µM)
- MIC [19]: >240 µg/mL
